Active and inactive are the calls of the source. The calls are words filed in the database; no cut-off is given here.
Columns and labels:
[1] = Binding affinity to Leishmania donovani MetAP1 expressed in Escherichia coli BL21 (DE3) by surface plasmon resonance analysis
In short: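 Recombinant LdMetAP1 amine-coupled to a CM-5 dextran chip. Running and injection buffer was 1X PBS pH 7.4 with 0.05% P-20. Compounds in 2% DMSO injected over the chip at a range of concentrations to record response units. After solvent correction, kinetics fitted to a 1:1 Langmuir binding model.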

Leishmania donovani [2] = assay: Competitive inhibition of Leishmania donovani MetAP1 expressed in Escherichia coli BL21 (DE3) at 1 to 10 uM using varying levels of L-methionine-4-methyl-coumary1-7-amide as substrate preincubated for 30 mins followed by substrate addition and measured for 30 mins by Lineweaver-burk plot analysis; details: dose 1-10 µM, time 60.0 min
Leishmania donovani [3] = assay: Binding affinity to Leishmania donovani MetAP1 expressed in Escherichia coli BL21 (DE3) assessed as intrinsic fluorescence quenching of tryptophan residues measured after 30 mins by fluorescence spectroscopic method
In short: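 LdMetAP1 at 1 µM final in 20 mM Tris-HCl pH 7.5, 50 mM NaCl, incubated with compounds for 30 min at 25°C. Tryptophan fluorescence read at excitation ~295 nm, emission ~300-400 nm. F0/F1 plotted against compound concentration. KSV from linear regression; binding parameters from modified Stern-Volmer plots.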

[4] = Cytotoxicity against mouse embryonic fibroblasts measured after 48 hrs by MTT assay; details: Fibroblast
In short: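 Mouse embryonic fibroblasts exposed to compounds at 0, 50, 100 and 200 µM for 48 h. MTT solution (5 mg/ml) then added for 4 h at 37°C. Formazan dissolved in DMSO and absorbance read at 570 nm.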

[5] = Inhibition of Leishmania donovani MetAP1 expressed in Escherichia coli BL21 (DE3) using L-methionine-4-methyl-coumary1-7-amide as substrate preincubated for 30 mins followed by substrate addition and measured at 1 min interval for 30 mins by spectrofluorometric method
In short: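 His-tagged LdMetAP1 from pET28a, purified by Ni-NTA and gel filtration. Enzyme preincubated 30 min in metal-supplemented assay buffer with compound. L-Met-AMC added at 125 µM and fluorescence recorded. Percent inhibition taken as the net fluorescence decrease against control reactions; IC50 from a range of compound concentrations.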

Leishmania donovani [6] = assay: Uncompetitive inhibition of Leishmania donovani MetAP1 expressed in Escherichia coli BL21 (DE3) at 1 to 10 uM using varying levels of L-methionine-4-methyl-coumary1-7-amide as substrate preincubated for 30 mins followed by substrate addition and measured for 30 mins by Lineweaver-burk plot analysis; details: dose 1-10 µM, time 60.0 min

Structure (SMILES) | IC50 [5] | also measured
N#Cc1cccc(N2C(=O)CSC2c2ccc3cccc(O)c3n2)c1 (stereo unspecified) | 11.7 µM | Kd [1]: 0.0154 µM; inhibition (Leishmania donovani [2]): Active; Activity (Leishmania donovani [3]): Dose-dependent effect; IC50 [4]: > 250 µM
O=C1CSC(c2ccc3cccc(O)c3n2)N1c1ccc(F)cc1 (stereo unspecified) | 45.5 µM | –
O=C1CSC(c2ccc3cccc(O)c3n2)N1c1ccc(I)cc1 (stereo unspecified) | 252 µM | –
COc1cccc(N2C(=O)CSC2c2ccc3cccc(O)c3n2)c1 (stereo unspecified) | 39.7 µM | –
O=C1CSC(c2ccc3cccc(O)c3n2)N1c1cccc(OC(F)(F)F)c1 (stereo unspecified) | 46.4 µM | –
CC(C)c1ccc(N2C(=O)CSC2c2ccc3cccc(O)c3n2)cc1 (stereo unspecified) | 37.4 µM | –
COc1cc(N2C(=O)CSC2c2ccc3cccc(O)c3n2)cc(OC)c1OC (stereo unspecified) | 12.9 µM | –
O=C1CSC(c2ccc3cccc(O)c3n2)N1c1ccc(Br)cc1 (stereo unspecified) | 36.8 µM | –
O=C1CSC(c2ccc3cccc(O)c3n2)N1c1ccccc1 (stereo unspecified) | 79.9 µM | –
O=C1CSC(c2ccc3cccc(O)c3n2)N1c1cccc(Br)c1 (stereo unspecified) | 46.1 µM | –
O=C1CSC(c2ccc3cccc(O)c3n2)N1c1ccc(Cl)cc1 (stereo unspecified) | 1.1 µM | Kd [1]: 0.015 µM; inhibition (Leishmania donovani [2]): Active; Activity (Leishmania donovani [3]): Dose-dependent effect; IC50 [4]: > 200 µM
Cc1cccc(N2C(=O)CSC2c2ccc3cccc(O)c3n2)c1 (stereo unspecified) | 27.9 µM | –
O=C1CSC(c2ccc3cccc(O)c3n2)N1c1cccc(F)c1 (stereo unspecified) | 8.8 µM | Kd [1]: 0.000161 µM; Activity (Leishmania donovani [3]): Dose-dependent effect; IC50 [4]: 120 µM; inhibition (Leishmania donovani [6]): Active
COc1ccc(N2C(=O)CSC2c2ccc3cccc(O)c3n2)cc1OC (stereo unspecified) | 26.4 µM | –
O=C1CSC(c2ccc3cccc(O)c3n2)N1c1ccc(C(F)(F)F)cc1 (stereo unspecified) | 54.1 µM | –
O=C1CSC(c2ccc3cccc(O)c3n2)N1c1ccc(Oc2ccccc2)cc1 (stereo unspecified) | 43.8 µM | –
COc1ccccc1N1C(=O)CSC1c1ccc2cccc(O)c2n1 (stereo unspecified) | 18.4 µM | –
COc1ccc(N2C(=O)CSC2c2ccc3cccc(O)c3n2)cc1 (stereo unspecified) | 62.5 µM | –
Cc1ccc(N2C(=O)CSC2c2ccc3cccc(O)c3n2)cc1 (stereo unspecified) | 1.31 µM | Kd [1]: 0.0215 µM; inhibition (Leishmania donovani [2]): Active; Activity (Leishmania donovani [3]): Dose-dependent effect; IC50 [4]: > 200 µM
COc1cc(OC)cc(N2C(=O)CSC2c2ccc3cccc(O)c3n2)c1 (stereo unspecified) | 18.4 µM | –

From ChEMBL document CHEMBL4715836, “Synthesis and characterization of quinoline-carbaldehyde derivatives as novel inhibitors for leishmanial methionine aminopeptidase 1” (Eur J Med Chem, 2020)
